pIC50: −log10 of the molar value. Where only a bound is given, the exact number is not on record here.

For one experiment, the species on record is Homo sapiens. As to the kind of experiment: In vitro ability to inhibit arachidonic acid induced platelet aggregation (AAIPA) of human platelet-rich plasma (PRP).
Settings: not given
The format is functional. The procedure, abridged: (§1)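 Aggregation of human platelet-rich plasma triggered with arachidonic acid at 800 μM. The method follows an earlier report, and the value is given as I50.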
As to `CCCC[C@@H](O)/C=C/C1C2CCC(O2)C1C/C=C\CCCC(=O)O` (stereo partly drawn), half-maximal activity (AC50) was put at 2.5 µM.

The species entered for the next experiment is Homo sapiens. In words: In vitro ability to cause dose dependent inhibition of arachidonic acid (AA) conversion to PGE-2. It is filed as functional. The following applies: Homo sapiens; read-out: I50. In short, it runs like this:
(§2)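 Compound incubated with platelet lysate at several concentrations. Read-out is inhibition of arachidonic acid conversion to TXA2, measured as TXB2 production, and to PGE2. The value is given as I50.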
Consider `CCCCCCOC[C@@H]1C2CCC(O2)[C@H]1C/C=C\CCCC(=O)O` (stereo in doubt; 1), for which the pIC50 was 5.42.

The same experiment, now with this note: read-out: I50.
Consider `CCCCCCOC[C@@H]1C2CCC(O2)[C@H]1C/C=C\CCCC(=O)O` (stereo in doubt; 1), for which the pIC50 was 5.20.

The species named for the next experiment is Homo sapiens. In words: In vitro ability to cause dose dependent inhibition of arachidonic acid (AA) conversion to thromboxane A2 (TXA2 ). It is filed as functional. The following applies: read-out: I50. The procedure, abridged:
as §2
For `CCCCCCOC[C@@H]1C2CCC(O2)[C@H]1C/C=C\CCCC(=O)O` (stereo in doubt; 1), the pIC50 was 5.20.

The species entered for another experiment is Homo sapiens. In words: In vitro ability to inhibit adenosine diphosphate induced platelet aggregation (ADPIPA) of human platelet-rich plasma (PRP), and I50 value was reported from single determination. Conditions: read-out: I50. The format is functional, organism-based.
In the case of `CCCCC[C@H](O)/C=C/[C@H]1C2CCC(O2)[C@@H]1C/C=C\CCCC(=O)O` (stereo partly drawn), the pIC50 was 5.80.

For the next experiment, the species on record is Homo sapiens. As to the kind of experiment: In vitro inhibition of arachidonic acid induced platelet aggregation of human platelet-rich plasma. The format is functional. Conditions: Homo sapiens, Plasma; read-out: I50. In short, it runs like this:
as §1
With `O=C(O)CCCCC1CC2C3CCC(O3)C2CO1` (stereo not drawn), the pIC50 was below 3.00.

`CCCCCCCO[C@@H]1C2CCC(O2)[C@@H]1C/C=C\CCCC(=O)O` (stereo partly drawn): the pIC50 was 3.47.

With `COc1ccc2c(c1)c(CC(=O)O)c(C)n2C(=O)c1ccc(Cl)cc1` [INDOMETHACIN], the pIC50 was 5.40.

Take `O=C(O)CCC/C=C\CC1C2CCC(O2)C1COCCCc1ccccc1` (stereo not drawn): the pIC50 is 4.59.

On to `CCC/C=C/COCC1C2CCC(O2)C1C/C=C\CCCC(=O)O` (stereo not drawn), for which the pIC50 is 6.52.

In the case of `CCCCCOCCC1C2CCC(O2)C1C/C=C\CCCC(=O)O` (stereo not drawn), the pIC50 is 3.98.

Take `CCC/C=C\COCC1C2CCC(O2)C1C/C=C\CCCC(=O)O` (stereo not drawn): the pIC50 was 5.48.

Consider `CCCCCCCCOCC1C2CCC(O2)C1C/C=C\CCCC(=O)O` (stereo not drawn), for which the pIC50 is 4.49.

As to `CCCCCCOC(C)C1C2CCC(O2)C1CC=CCCCC(=O)O` (stereo not drawn), the pIC50 was 4.85.

In the case of `COCC1C2CCC(O2)C1C/C=C\CCCC(=O)O` (stereo not drawn), the pIC50 is 4.66.

Consider `CCCCC[C@H](O)/C=C/[C@H]1C2CCC(O2)[C@@H]1C/C=C\CCCC(=O)O` (stereo partly drawn), for which the pIC50 was 6.52.

`O=C(O)CCC/C=C\CC1C2CCC(O2)C1COCC1CCCCC1` (stereo not drawn): the pIC50 was 3.78.

For the molecule `CCCCCCOCC1C2CCC(O2)C1CCCCCCC(=O)O` (stereo not drawn), the pIC50 was 6.70.

Consider `CCCC#CCOCC1C2CCC(O2)C1C/C=C\CCCC(=O)O` (stereo not drawn), for which the pIC50 was 6.70.

Take `CC(=O)Oc1ccccc1C(=O)O` [ASPIRIN]: the pIC50 is 3.73.

As for `CCCCC(C)COCC1C2CCC(O2)C1C/C=C\CCCC(=O)O` (stereo not drawn), the pIC50 is 5.13.

As for `C=CCOCC1C2CCC(O2)C1C/C=C\CCCC(=O)O` (stereo not drawn), the pIC50 was 5.22.

Take `CC/C=C/CCOCC1C2CCC(O2)C1C/C=C\CCCC(=O)O` (stereo not drawn): the pIC50 was 6.30.

In the case of `CCCCCCCO[C@H]1C2CCC(O2)[C@@H]1C/C=C\CCCC(=O)O` (stereo partly drawn), the pIC50 is 3.92.

The experiment is the same for the next values; noted with them: read-out: I50.
For the molecule `CCCCCCOC[C@@H]1C2CCC(O2)[C@H]1C/C=C\CCCC(=O)O` (stereo in doubt; 9), the pIC50 was 4.60.

Consider `CCCCCC(C)OCC1C2CCC(O2)C1C/C=C\CCCC(=O)O` (stereo in doubt; form 2), for which the pIC50 is 5.49.

As for `CCCCCCOC[C@@H]1C2CCC(O2)[C@@H]1C/C=C\CCCC(=O)O` (single isomer, unassigned; (-)), the pIC50 is 4.41.

Consider `CCCCCCOC[C@@H]1C2CCC(O2)[C@H]1C/C=C\CCCC(=O)O` (stereo in doubt; 11), for which the pIC50 was 4.74.

Regarding `CCCCCCOC[C@@H]1C2CCC(O2)[C@@H]1C/C=C\CCCC(=O)O` (stereo in doubt; 10), the pIC50 was 5.00.

`CCCCCC(C)OCC1C2CCC(O2)C1C/C=C\CCCC(=O)O` (stereo in doubt; form 1): the pIC50 was 4.64.

With `CCCCCCOC[C@@H]1C2CCC(O2)[C@H]1C/C=C\CCCC(=O)O` (stereo in doubt; 1), the pIC50 was 6.30.

The species named for the next experiment is Homo sapiens. In words: In vitro ability to inhibit adenosine diphosphate induced platelet aggregation (ADPIPA) of human platelet-rich plasma (PRP). The format is functional. Conditions: read-out: I50.
Regarding `CCCCC[C@H](O)/C=C/[C@@H]1C2CCC(O2)[C@@H]1C/C=C\CCCC(=O)O` (stereo partly drawn), the pIC50 is 3.52.

Consider `CCCCCCOC[C@@H]1C2CCC(O2)[C@H]1C/C=C\CCCC(=O)O` (stereo in doubt; 1), for which the pIC50 was below 3.00.

The record behind these values is ChEMBL document CHEMBL1123449, “9,11-Epoxy-9-homo-14-oxaprosta-5-enoic acid derivatives. Novel inhibitors of fatty acid cyclooxygenase” (J Med Chem, 1986).
